According to ChEMBL document CHEMBL3421613, “Inubosins A, B, and C are acridine alkaloids isolated from a culture of Streptomyces sp. IFM 11440 with Ngn2 promoter activity” (J Nat Prod, 2015):
The source made the active and inactive calls. The rule behind the calls is not given here.

Legend:
Mus musculus [1] = organism: Mus musculus; assay: Induction of Ngn1 mRNA expression in mouse C17.2 cells at 20 uM incubated for 4 days by real-time RT-PCR method; format: functional, cell-based
How it was run: (§1)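 Mouse C17.2 neural stem cells were treated at 20 μM for 4 days, with baicalin (20 μM) as positive control. Total RNA was isolated and Ngn2, Ngn1, NeuroD2 and NT3 transcripts were quantified by real-time RT-PCR. mRNA levels were normalized to GAPDH; SD shown.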

Mus musculus [2] = organism: Mus musculus; assay: Induction of Ngn2 mRNA expression in mouse C17.2 cells at 20 uM incubated for 4 days by real-time RT-PCR method; format: functional, cell-based; how it was run: as §1
Mus musculus [3] = organism: Mus musculus; assay: Induction of NT3 mRNA expression in mouse C17.2 cells at 20 uM incubated for 4 days by real-time RT-PCR method; format: functional, cell-based; how it was run: as §1
C3H 10T1/2 [4] = assay: Activation of 1650 bp mouse Ngn2 promoter activity expressed in mouse C3H10T1/2 cells at 20 uM incubated for 24 hrs by luciferase reporter gene assay relative to baicalin; format: cell-based
How it was run: (§2)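 C3H10T1/2 mesenchymal progenitor cells stably transfected with a luciferase reporter carrying the mouse Ngn2 promoter region (1650 bp). Cells were exposed for 24 h in 0.1% DMSO, with DMSO as negative control and baicalin (100 μM) as positive control. Luciferase output was read, n = 3, SD. Cytotoxicity to the same cells was measured in parallel by fluorimetric microculture assay (esterase hydrolysis of fluorescein diacetate).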

C3H 10T1/2 [5] = assay: Activation of 1650 bp mouse Ngn2 promoter activity expressed in mouse C3H10T1/2 cells at 2.5 to 20 uM incubated for 24 hrs by luciferase reporter gene assay; format: cell-based; how it was run: as §2
Mus musculus [6] = organism: Mus musculus; assay: Induction of NeuroD2 mRNA expression in mouse C17.2 cells at 20 uM incubated for 4 days by real-time RT-PCR method; format: functional, cell-based; how it was run: as §1
Mus musculus [7] = organism: Mus musculus; assay: Induction of cell differentiation of mouse C17.2 cells assessed as appearance of differentiated cell bodies; format: functional
C3H 10T1/2 [8] = assay: Activation of 1650 bp mouse Ngn2 promoter activity expressed in mouse C3H10T1/2 cells at 20 uM incubated for 24 hrs by luciferase reporter gene assay relative to untreated control; format: cell-based; how it was run: as §2
C3H 10T1/2 [9] = assay: Activation of 1650 bp mouse Ngn2 promoter activity expressed in mouse C3H10T1/2 cells at 100 uM incubated for 24 hrs by luciferase reporter gene assay relative to untreated control; format: cell-based; how it was run: as §2

Row | SMILES | Activity (Mus musculus [1]) | Activity (Mus musculus [2]) | Activity (Mus musculus [3]) | fold change (FC) (C3H 10T1/2 [4]) | Activity (C3H 10T1/2 [5]) | Activity (Mus musculus [6]) | Activity (Mus musculus [7]) | fold change (FC) (C3H 10T1/2 [8]) | fold change (FC) (C3H 10T1/2 [9])
1 | OCc1cc(O)c2nc3ccccc3cc2c1 | Active | Active | Active | 1.9 | Dose-dependent effect | Active | Active | 2.8 | –
2 | OCc1cc(O)c2nc3c(O)cccc3cc2c1 | – | – | – | – | inactive | – | – | – | –
3 | OCc1ccc2nc3c(O)cccc3cc2c1 | Active | Active | Active | – | inactive | Active | Active | – | –
4 | O=C(O)[C@H]1O[C@@H](Oc2cc3oc(-c4ccccc4)cc(=O)c3c(O)c2O)[C@H](O)[C@@H](O)[C@@H]1O | – | – | – | – | – | – | – | – | 1.5
